Screening results (PubChem BioAssay)
Yeast life ext – extends the lifespan of yeast. hit rate 0.68% among 130,000. S. cerevisiae growth with nicotinamide, OD615; deaD strain in restrictive glucose medium. inhibition of the nicotinamide effect, % at 10 µM;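 active = inhibition above a set limit, placed 3 SD over the median of all compounds, cut at about 26% in these data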
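assay system = DeaD-strain S. cerevisiae | measured by = absorbance at 615 nm | probe or stimulus = nicotinamide 1.5 mM | buffer or medium = CSMM-D glucose medium, restrictive | times = 48 h at 30 °C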
RAM network inh – blocks the yeast RAM network | inhibition, % at 50 µM | S. cerevisiae dse1pr::URA3 reporter, 5-FOA growth OD615, 2 d; analog-sensitive cbk1-as2 kinase mutant strain | hit rate 1.8% among 190,000 | AID 868;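 active = inhibition above a set limit, 3 SD over mean compound inhibition, cut at about 8.4% in these data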;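 note: inhibition rescues growth on 5-FOA so higher OD means more RAM inhibition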
BB579 growth dn – reduces growth of yeast BB579 in restrictive medium. AID 804. S. cerevisiae BB579 growth, OD615, 48 h. inhibition, % at 10 µM. hit rate 0.51% among 140,000;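 active = inhibition above a set limit, 3 SD over the mean compound inhibition, cut at about 44% in these data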
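Material: Saccharomyces cerevisiae DeaD strain BB579, replicative lifespan model yeast; buffer or medium: CSMM-D restrictive synthetic medium containing dextrose (glucose); compound: 10 µM single dose, DMSO 0.25%; timing: 48 h compound exposure at 30 °C after 4 h preincubation; signal: turbidity as optical density at 615 nm; benchmarks: positive control amphotericin B 10 µg/mL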
TNAP act hiacc – activators of human TNAP at high phosphate acceptor concentration; P05186; purified TNAP, CDP-star luminescence, 1 M DEA, 30 min; stronger effect = higher value; 0 = EDTA background, 1 = DMSO-only activity; activation factor at 20 µM; 200,000 tested, under 10 active;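 active = activation factor at least 2 at 20 µM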
Target sequence (P05186 whole entry, looked up): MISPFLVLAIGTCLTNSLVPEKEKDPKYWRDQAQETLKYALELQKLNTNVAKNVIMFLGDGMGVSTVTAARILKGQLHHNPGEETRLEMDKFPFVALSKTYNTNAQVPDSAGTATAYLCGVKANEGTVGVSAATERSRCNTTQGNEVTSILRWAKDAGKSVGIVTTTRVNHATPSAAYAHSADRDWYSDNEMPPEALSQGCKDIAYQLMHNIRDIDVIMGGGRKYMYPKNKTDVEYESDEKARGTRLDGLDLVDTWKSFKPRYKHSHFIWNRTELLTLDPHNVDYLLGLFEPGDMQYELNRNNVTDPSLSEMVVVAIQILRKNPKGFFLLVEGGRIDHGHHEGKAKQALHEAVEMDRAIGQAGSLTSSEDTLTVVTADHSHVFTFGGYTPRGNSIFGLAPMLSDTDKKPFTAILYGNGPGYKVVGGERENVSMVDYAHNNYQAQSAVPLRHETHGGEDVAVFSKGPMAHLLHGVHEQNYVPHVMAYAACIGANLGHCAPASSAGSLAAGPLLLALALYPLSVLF
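system = human TNAP | amount = enzyme diluted 1/800 final | reagent = 100 µM CDP-star substrate | signal = luminescent substrate turnover signal | dosing = one dose, 20 µM | benchmarks = EDTA negative control, DMSO positive control | measure = activation factor | timing = 30 min reaction, room temperature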
TNAP inh noacc – TNAP (human) inhibition, acceptor-free conditions. AID 1012. hit rate 0.26% among 200,000. purified TNAP, CDP-star luminescence, 30 min. P05186. inhibition, % at 20 µM;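 active = tissue-nonspecific alkaline phosphatase inhibition above about 50% at 20 µM in the single-dose screen, limit read from the data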
TNAP inh hi DEA – TNAP (human) inhibition, high acceptor; inhibition, % at 20 µM; AID 1135; hit rate 0.03% among 200,000; purified TNAP, CDP-star luminescence, 1 M DEA; P05186;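 active = over 50% inhibition of tissue-nonspecific alkaline phosphatase at 20 µM in the single-dose screen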
A number is an active result; 0 = inactive; - = no result given. This is a sample that favours compounds with a hit; in the whole collection about 2.8% have one here.

SMILES | Yeast life ext | RAM network inh | BB579 growth dn | TNAP act hiacc | TNAP inh noacc | TNAP inh hi DEA
CC1CC(CC(C)C(=O)NC(=S)Nc2ccc(S(N)(=O)=O)cc2)C(=O)O1 (stereo unspecified) | - | 0 | - | 0 | 0 | 0
c1ccc2c(c1)nnn1c3ccccc3nc21 | 0 | 0 | 65 | 0 | 0 | 0
Cc1ccc(N=c2ssnc2Cl)cc1 | 0 | 0 | 0 | 0 | 0 | 0
CN=c1scc(-c2cccs2)n1/N=C/c1ccccc1O | 0 | 8.9 | 0 | 0 | 0 | 0
COc1ccc(N(CC(=O)O)S(=O)(=O)c2ccc(OC)c(OC)c2)cc1 | 29 | 0 | 0 | 0 | 0 | 0
CC(=O)Nc1n[nH]c(-c2ccc(C)cc2)c1C | - | 0 | - | 0 | 85 | 0
COc1ccc(N2C(=O)CCC2(C#N)c2ccc(Br)cc2)cc1 (stereo unspecified) | 0 | 0 | 0 | 0 | 0 | 0
CCNC(=O)c1ccc(C23CC4CC(CC(C4)C2)C3)o1 | - | 0 | - | 0 | 0 | 0
CCCSc1nc(N)cc(=O)[nH]1 | 34 | 0 | 0 | 0 | 0 | 0
CC(/C=C1\SC(=O)N(CC(=O)Nc2ccc(O)cc2)C1=O)=C\c1ccccc1 | 0 | 0 | 0 | 0 | 0 | 0
Cc1ccc(CSc2nc3ccccc3cc2C=O)cc1 | 0 | 10 | 0 | 0 | 0 | 0
CC1CCN(C(=O)C(C)Sc2nc(-c3ccccc3)cc(C(F)(F)F)n2)CC1 (stereo unspecified) | 0 | 8.8 | 0 | 0 | 0 | 0
Cc1ccc(-n2cc(C(=O)c3ccc4ccccc4c3O)cn2)cc1 | 0 | 8.5 | 0 | 0 | 0 | 0
CC(/C=C1\SC(=S)N(CC(=O)N2CCN(c3ccccc3)CC2)C1=O)=C\c1ccccc1 | 0 | 9.8 | 0 | 0 | 0 | 0
CC1/C(=N/O)CC(c2ccccc2)N(C)C1c1ccccc1 (stereo unspecified) | - | 0 | 88 | 0 | 0 | 0
Nc1c(S(=O)(=O)c2cccs2)c2nc3ccccc3nc2n1Cc1cccs1 | 0 | 9.1 | 0 | 0 | 0 | 0
COC1=C(N)C(=O)c2nc(-c3nc(C(=O)O)c(C)c(-c4ccc(OC)c(OC)c4O)c3N)ccc2C1=O | 0 | 0 | 97 | 0 | 0 | 0
O=c1c2ccccc2nc2sc3ccccc3n12 | 0 | 0 | 85 | 0 | 0 | 0
Cc1cccc(C(=O)N2CCC(=O)N(C(COCc3ccc(Cl)cc3)Cc3ccccc3)CC2)c1 (stereo unspecified) | 0 | 0 | 0 | 0 | 0 | 0
CCCCCc1nnc(NC(=O)C(=O)OCC)s1 | 39 | 0 | 0 | 0 | 0 | 0
CCCCc1nnc(NC(=O)C(=O)OCC)s1 | - | 0 | - | 0 | 0 | 0
O=C(c1ccc(Cn2c(=S)[nH]c3ccc(Br)cc3c2=O)cc1)N1CCN(C2CCCCC2)CC1 | - | 0 | - | 0 | 0 | 0
Cc1ccccc1N(CC(=O)Nc1ccccc1C(=O)O)S(C)(=O)=O | 0 | 0 | 0 | 0 | 0 | 0
CCC(=NCCc1c(C)[nH]c2ccc(C)cc12)C1=C(O)CC(c2ccccc2)CC1=O (stereo unspecified) | 49.5 | 0 | 0 | 0 | 0 | 0
O=Cc1cc2ccccc2nc1SCc1ccc(Cl)cc1 | 34 | 0 | 0 | 0 | 0 | 0
SMILES | Yeast life ext | RAM network inh | BB579 growth dn | TNAP act hiacc | TNAP inh noacc | TNAP inh hi DEA
Cc1ccc(S(=O)(=O)Nc2ccc(N3CCCCC3)cc2)cc1 | - | 0 | - | 0 | 0 | 0
CCn1c(-c2ccc(Cl)cc2)n[nH]c1=S | 0 | 0 | 0 | 0 | 0 | 0
Nc1c(S(=O)(=O)c2cccs2)c2nc3ccccc3nc2n1CCc1ccccc1 | 0 | 0 | 0 | 0 | 0 | 0
CN(C)c1ccc(/C=C/C=C2/SC(=S)N(c3ccccc3)C2=O)cc1 | 0 | 11.4 | 0 | 0 | 55.4 | 54.2
CCCNC(=O)Cn1c(=O)/c(=C\c2ccc(-c3ccc([N+](=O)[O-])cc3)o2)s/c1=C\C(=O)C(C)(C)C | 0 | 9.7 | 0 | 0 | 0 | 0
CCCCCCCCCOC(=O)C(CC(=O)O)N1CCOCC1 (stereo unspecified) | 29 | 0 | 0 | 0 | 0 | 0
O=c1cc(CSc2nnc(Nc3ccccc3F)s2)nc2sccn12 | - | 0 | - | 0 | 52.3 | 0
CCN(CC)S(=O)(=O)c1cccc(C(=O)OCc2cc(=O)n3nc(C)sc3n2)c1 | 0 | 0 | 0 | 0 | 0 | 0
Cn1c(COc2ccccc2)nnc1SCc1cc(=O)[nH]c2ccccc12 | 44 | 0 | 0 | 0 | 0 | 0
O=C(C1=C[C@H](c2coc3ccccc3c2=O)C[C@H](OCCCCO)O1)N1CCN(Cc2ccc3c(c2)OCO3)CC1 | - | 0 | - | 0 | 0 | 0
